HNF4A DNA FP = change in binding of human HNF4A to DNA, primary screen, biochemical, fluorescence polarization, FITC-DNA. activity change, % at 10 µM. Hepatocyte nuclear factor 4-alpha (Homo sapiens), P41235. 1 h. AID 1224865, 2016. 360,000 compounds, 0.3% hits; in the data active = activity change above about 30%, passing the limit was not always enough
Bfl-1 A1 inh = caspase 3/7 activation in MEF A1-2A-BIM cells, primary screen, A1 inhibitor project, cell-based, luminescence, HTS; Caspase-Glo 3/7 luminescence, 3 h; percent of clofoctol response, vehicle zero; caspase activation, % (concentration not given with the values); 330,000 compounds, 0.066% hits; AID 2462, 2010;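 active = over half of replicate activation scores above 10%, or exactly half above 10 with the replicate mean above 10; inconclusive = replicate mean below 10 yet half the replicates above 10; inactive = over half of replicates below 10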
ZTA counter = blocks Epstein-Barr virus ZTA, an EBNA-1 counter-screen; inhibition, % at 11 µM; AID 2234; ZTA-DNA binding, fluorescence polarization; P03206; 320,000 compounds, 0.15% hits; in the data active = inhibition above about 33%
CSN deneddyl inh = inhibitors of CSN-mediated cullin deneddylation, primary screen, biochemical, fluorescence polarization, uHTS | 360,000 compounds, 0.38% hits | AID 651999, 2013 | Purified CSN, SCF-Nedd8-OG deneddylation | inhibition, % at 12.5 µM | COP9 signalosome complex subunit 5 (Homo sapiens), Q92905;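 active = pattern-corrected inhibition above about 35%, with an unprinted fluorescence ratio check between 0.5 and 1.5, limit read from the data, passing the limit was not always enough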
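Material: purified human Csn5 enzyme expressed in HEK293T cells / Medium: Tris buffer pH 7.5, NaCl, DTT, Tween-20, trehalose, ovalbumin / Compound dosing: 12.5 µM single point / Schedule: 90 min incubation of compound, enzyme and substrate at room temperature / Signal: fluorescence polarization of the substrate / Control set: no-enzyme wells high, enzyme-with-substrate wells low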
LANA-H2A inh = blockers of LANA interaction with H2A/H2B – biochemical, FP readout, HTS, primary screen. cell-free LANA-H2A/H2B peptide, fluorescence polarization. Protein LANA1 (Human herpesvirus 8 type P (isolate GK18)), Q9QR71. inhibition, % (no concentration beside the values). 320,000 compounds, 0.6% hits. AID 2629, 2010; in the data active = inhibition mostly above about 10%, no sharp cut-off; inactive = mostly below about 6.7%
EBNA-1 inh = EBNA-1 DNA-binding inhibitors, primary screen, biochemical, fluorescence polarization. 300,000 compounds, 0.34% hits. inhibition, % at 14.8 µM; in the data active = inhibition above about 28%
CSN deneddyl val = Csn5 deneddylation inhibitors, confirmation, biochemical, fluorescence polarization, single concentration, SCF-Nedd8OG substrate. Csn5 deneddylation of SCF-Nedd8OG, 90 min. shares compounds with CSN deneddyl inh. inhibition, % at 16.6 µM. 540 compounds, 62% hits; in the data active = inhibition above about 50%
MMP2 cntr CSN = MMP-2 protease inhibition counter-screen, confirmation, counter-screen for CSN deneddylation inhibitor project, biochemical, fluorescence, single concentration | shares compounds with CSN deneddyl inh | recombinant MMP-2, FRET substrate fluorescence, 60 min | inhibition, % at 16.6 µM | 540 compounds, 33% hits | AID 720655, 2013;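 active = corrected plate-normalized z-score of 5 or more, or -5 or less, or inhibition of 15% or more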
Thrombin counter = counter-screen for CSN deneddylation inhibitors: bovine thrombin inhibition. bovine thrombin cleavage of Ub4-pepOG, fluorescence polarization. inhibition, % at 16.6 µM. 540 compounds, 49% hits. shares compounds with CSN deneddyl inh;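 active = inhibition at or above a set limit, with a fluorescence interference ratio between 0.5 and a set maximum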
Target sequence (P00735 whole entry, looked up): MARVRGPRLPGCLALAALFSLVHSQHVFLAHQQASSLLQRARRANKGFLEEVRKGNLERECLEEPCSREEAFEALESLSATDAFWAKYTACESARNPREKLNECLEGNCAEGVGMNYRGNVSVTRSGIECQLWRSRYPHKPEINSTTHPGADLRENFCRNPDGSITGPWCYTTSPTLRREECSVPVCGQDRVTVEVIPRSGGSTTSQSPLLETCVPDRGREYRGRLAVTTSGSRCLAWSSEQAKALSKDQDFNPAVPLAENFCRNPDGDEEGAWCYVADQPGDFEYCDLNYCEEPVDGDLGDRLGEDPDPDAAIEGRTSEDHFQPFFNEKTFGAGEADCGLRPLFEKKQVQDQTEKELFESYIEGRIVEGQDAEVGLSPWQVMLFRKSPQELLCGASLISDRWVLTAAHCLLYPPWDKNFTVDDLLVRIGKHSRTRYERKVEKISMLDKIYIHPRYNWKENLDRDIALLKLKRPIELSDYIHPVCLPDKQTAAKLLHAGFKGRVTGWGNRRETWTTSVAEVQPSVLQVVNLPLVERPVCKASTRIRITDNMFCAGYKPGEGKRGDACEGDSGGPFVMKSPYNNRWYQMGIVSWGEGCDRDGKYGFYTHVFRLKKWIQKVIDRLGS
Large screens that a line does not name were inactive (follow-up assays come after a bar, where shown). Most compounds without a hit are left out; they make up all but 1.5% or so of the library.

COc1cc2c(oc(=O)c3cc(C)cc(OC)c32)c2c(C3OC(C)C(O)C(C)(O)C3O)ccc(O)c12 (stereo not drawn)	CSN deneddyl inh 35.4 (no result: Bfl-1 A1 inh, ZTA counter, LANA-H2A inh, EBNA-1 inh) | CSN deneddyl val 107.3 | MMP2 cntr CSN inactive | Thrombin counter inactive
CN(C)c1ccc(/C=C/C(=O)c2cccnc2)cc1	CSN deneddyl inh 48.7 | CSN deneddyl val 52.3 | MMP2 cntr CSN -43.2 | Thrombin counter 44.7
CN(C)C(=O)COC(=O)c1ccccc1NC(=O)c1ccco1	none
CCOC(=O)CN1C(=O)S/C(=C/C=C/c2ccc(N(C)C)cc2)C1=O	HNF4A DNA FP 46, CSN deneddyl inh 40 | CSN deneddyl val 62 | MMP2 cntr CSN -44 | Thrombin counter 66
Cn1c(=O)c2c(-c3ccccc3)n(-c3cc([N+](=O)[O-])ccc3O)cc2n(C)c1=O	none (no result: Bfl-1 A1 inh, ZTA counter, LANA-H2A inh, EBNA-1 inh)
O=[N+]([O-])c1ccc(O)c(N=Cc2sc3ccccc3c2O)c1	CSN deneddyl inh 44.0 | CSN deneddyl val 102.3 | MMP2 cntr CSN inactive | Thrombin counter 50.7
Cc1ccc(/C=C2\SC(=S)N(Cc3ccccc3)C2=O)o1	CSN deneddyl inh 115.0 | CSN deneddyl val 107.7 | MMP2 cntr CSN inactive | Thrombin counter 23.9
Nc1cc2c3ccccc3ccc2c2ccccc12	CSN deneddyl inh 45.6 (no result: Bfl-1 A1 inh, ZTA counter, LANA-H2A inh, EBNA-1 inh) | CSN deneddyl val 82.2 | MMP2 cntr CSN inactive | Thrombin counter inactive
CC(Oc1ccc2c(-c3ccccc3)cc(=O)oc2c1)C(=O)NCCCn1ccnc1 (stereo not drawn)	none
COc1cc(/C=C2\SC(=S)N(NS(=O)(=O)c3ccc(C)cc3)C2=O)ccc1O	CSN deneddyl inh 41 | CSN deneddyl val 63 | MMP2 cntr CSN 15 | Thrombin counter 68
COc1cc(OC)c(OC)cc1/C=C1\CCC/C(=C\c2cc(OC)c(OC)cc2OC)C1=O	HNF4A DNA FP 54, CSN deneddyl inh 37 (no result: Bfl-1 A1 inh, ZTA counter, LANA-H2A inh, EBNA-1 inh) | CSN deneddyl val 66 | MMP2 cntr CSN inactive | Thrombin counter 43
COc1cc(OC)c(-c2c3cc(O)c(=O)cc-3oc3cc(O)c(O)cc23)cc1OC	CSN deneddyl inh 80.5 | MMP2 cntr CSN active | Thrombin counter inactive
Cc1cccc(NC(=O)C(C)Oc2ccc(C)nc2[N+](=O)[O-])c1 (stereo not drawn)	none (no result: ZTA counter, EBNA-1 inh)
Cc1ccc(C)c(N2C(=N)S/C(=C\c3ccc(-c4ccccc4C(=O)O)o3)C2=O)c1	none
CCCCN(CC)C(=O)Cn1ncc2c3ccccc3n(CCC)c2c1=O	none (no result: ZTA counter, EBNA-1 inh)
COc1cc(/C=C2/CC/C(=C/c3ccc(O)c(OC)c3)C2=O)ccc1O	HNF4A DNA FP 48, CSN deneddyl inh 47 | CSN deneddyl val 62 | MMP2 cntr CSN inactive | Thrombin counter 72
COc1cc(OC)cc(C(=O)NCCCNC(=O)c2ccccn2)c1	none
COc1cc(/C=C2\SC(=S)N(C(C(=O)O)c3ccccc3)C2=O)ccc1O (stereo not drawn)	CSN deneddyl inh 39.0 | CSN deneddyl val 73.4 | MMP2 cntr CSN inactive | Thrombin counter 60.7
COc1ccccc1/C=C1\SC(=S)N(C(C(=O)O)c2ccccc2)C1=O (stereo not drawn)	none
O=C1C=C(NCc2ccccc2)c2ccccc2C1=O	CSN deneddyl inh 72.5 (no result: Bfl-1 A1 inh, ZTA counter, LANA-H2A inh, EBNA-1 inh) | CSN deneddyl val 77.3 | MMP2 cntr CSN inactive | Thrombin counter inactive
Cc1nn(C)c(C(=O)NNC(=S)NCC(C)C)c1Cl	none
CC(C)C(c1nnnn1C1CCCC1)N1CCC(C(N)=O)CC1 (stereo not drawn)	none
COc1cc(/C=C/C=C2/CC/C(=C/C=C/c3ccc(O)c(OC)c3)C2=O)ccc1O	CSN deneddyl inh 115 (no result: Bfl-1 A1 inh, ZTA counter, LANA-H2A inh, EBNA-1 inh) | CSN deneddyl val inactive | MMP2 cntr CSN -41 | Thrombin counter 52
CC(=O)c1cccc(NC(=O)/C=C/c2ccc([N+](=O)[O-])s2)c1	CSN deneddyl inh 35.5 (no result: Bfl-1 A1 inh, ZTA counter, LANA-H2A inh, EBNA-1 inh) | CSN deneddyl val 96.7 | MMP2 cntr CSN inactive | Thrombin counter inactive
O=S(=O)(c1ccc2c(c1)CCN2)N1CCCC1	none (no result: EBNA-1 inh)
O=C1C(=Cc2cccc(F)c2)Cc2ccccc21	none (no result: Bfl-1 A1 inh, ZTA counter, LANA-H2A inh, EBNA-1 inh)
Cc1cc2nc(-c3ccccc3)cc(=O)n2[nH]1	none
CCN(Cc1nc2cc(Cl)ccc2c(=O)[nH]1)C(=O)c1cccc(NC(=O)c2cccs2)c1	none (no result: EBNA-1 inh)
Cc1c(OCC(=O)NCCN2CCOCC2)ccc2c(-c3ccccc3)cc(=O)oc12	none
Cc1ccc(CN2CCN(C3CCC3)CC2CCO)cc1 (stereo not drawn)	none
Cc1cc2oc3ccc(NCCCn4ccnc4)cc3c(=O)c2cc1C	HNF4A DNA FP 73, CSN deneddyl inh 48 | CSN deneddyl val 137 | MMP2 cntr CSN 61 | Thrombin counter 30
CC(=O)OC[C@]12CC[C@H]3[C@@](C)(CC[C@H]4C(C)(C)CCC[C@]34C)[C@@H]1CC(C1=CC(=O)OC1O)O2 (stereo partly drawn)	CSN deneddyl inh 35.3 (no result: Bfl-1 A1 inh, ZTA counter, LANA-H2A inh, EBNA-1 inh) | CSN deneddyl val inactive | MMP2 cntr CSN inactive | Thrombin counter inactive
CCCCN1C(=O)C(O)(CC(=O)c2c(C)coc2C)c2ccccc21 (stereo not drawn)	none
Cc1nc(-n2[nH]c3c(c2=O)CCCC3)[nH]c(=O)c1Cc1ccccc1	HNF4A DNA FP 44.0, CSN deneddyl inh 52.2 | CSN deneddyl val 80.0 | MMP2 cntr CSN inactive | Thrombin counter 49.0
Cc1ccc2nc(/C(C#N)=C/c3ccc(O)c(O)c3)[nH]c2c1	CSN deneddyl inh 58.6 | CSN deneddyl val 50.3 | MMP2 cntr CSN inactive | Thrombin counter 61.8
O=C(Cn1[nH]c(=O)c2ccccc2c1=O)NCCN1C(=O)S/C(=C\c2ccccc2)C1=O	none (no result: ZTA counter, EBNA-1 inh)
Brc1ccc(-c2nn3c(-c4ccco4)nnc3s2)o1	CSN deneddyl inh 41.1 | CSN deneddyl val 95.4 | MMP2 cntr CSN inactive | Thrombin counter inactive
O=C(/C=C/c1ccc(OCCCF)cc1)Nc1ccnc(-c2ccncc2)n1	none
Fc1cccc(Cc2c(-c3ccco3)nc3c4ccccc4ccn23)c1	CSN deneddyl inh 49.0 (no result: Bfl-1 A1 inh, ZTA counter, LANA-H2A inh, EBNA-1 inh) | CSN deneddyl val 69.5 | MMP2 cntr CSN inactive | Thrombin counter 19.7
COc1ccc(C(=O)N2CCOC2CNC(=O)C(=O)NCc2ccc(F)cc2)cc1 (stereo not drawn)	none
